Compound activity: PubChem BioAssay, Broad Institute
PglD inh – inhibitors of Campylobacter jejuni PglD acetyltransferase; 360,000 tested, 0.098% active; purified PglD enzyme, DTNB colorimetric CoA detection; inhibition, % at 12.5 µM; AID 602405; in the data active = inhibition above about 16%, passing the limit was not always enough; inconclusive = no clear call, values can overlap the other calls
FN deposition inh – fibronectin deposition inhibition; AH1F fibroblasts, Alexa488-fibronectin deposition fluorescence, overnight; inhibition, % at 12.6 µM; 350,000 tested, 0.086% active;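 active = mean inhibition across replicates of 30% or more, regardless of how many single replicates reach that level; inconclusive = mean under 30% yet at least half of replicates reach 30%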
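material = AH1F fibroblast monolayer depositing Alexa488-labelled fibronectin into matrix | amount = 10000 AH1F cells/well | buffer or medium = DMEM plus 2% serum, read in PBS | incubation = 1 h cell adhesion before compound, then overnight fibronectin incubation | detection = fluorescence at 485 nm excitation, 525 nm emission | evaluation = percent inhibition as loss of matrix-bound fibronectin fluorescence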
DENV2 CPE rescue – protects cells from dengue virus 2 cytopathic effect. DENV2-infected cells, cytopathic effect rescue, plate reader. CPE inhibition, % at 9.99 µM. 350,000 tested, 1.7% active; in the data active = CPE inhibition above about 20%, passing the limit was not always enough; inconclusive = no clear call, values can overlap the other calls; tested in BHK-21 cells
Ecoli rRNA inh – inhibits bacterial ribosomal RNA function over humanized ribosomes. GFP signal change (wild-type ribosome), % (no concentration beside the values). E. coli WT GFP vs humanized-ribosome RFP mutants, fluorescence, 24 h; hits give low values; DMSO median 0, no signal -100. AID 720706. 350,000 tested, 1.6% active;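 active = significant combined selectivity score with lowered wild-type GFP, culture density cut under 30%, mutant RFP and density less affected; inactive = any of these conditions unmet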
PGC1a acetyl inh – lowers PGC1a acetylation signal in U2OS cells; AlphaScreen anti-acetyl-lysine; with virally co-expressed GCN5 acetyltransferase; inhibition, % at 15.6 µM; 350,000 tested, 0.17% active; AID 651687;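 active = every replicate shows inhibition of at least 40%; inconclusive = mean inhibition at least 40% but some replicate below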
HIV Env fusion – inhibitors of HIV Env-mediated cell fusion; inhibition, % at 12.3 µM; 360,000 tested, 1.1% active; AID 651610; HeLa-JRFL Env/CEM21 cell fusion, luciferase;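 active = mean replicate inhibition score of at least 50 and every replicate individually at or above 50; inconclusive = only one of the two criteria met; inactive = mean below 50 and not all replicates reaching 50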
AID977621 – growth inhibition of wild-type GFP E. coli, dose response, H69 mutant RFP, cherry-pick. shares compounds with Ecoli rRNA inh. E. coli wild-type GFP strain growth, fluorescence, 24 h. activity change, negative = inhibition at 50 µM. 1,900 tested, under 10 active. AID 977621;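 active = Wild-type ribosome reporter drop at least double the humanized mutant ribosome reporter drop, growth loss under a set limit; inconclusive = no clear call, values can overlap the other calls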;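 also: wild-type GFP and H69 mutant RFP strains grown together 50/50 in each well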
AID977628 – E. coli growth inhibition, wild-type GFP versus h24 humanized RFP strain, dose response, h24 mutant RFP vs wild-type GFP, cherry-pick | shares compounds with Ecoli rRNA inh | E. coli WT GFP strain growth, fluorescence, 24 h | activity change, negative = inhibition at 50 µM | 1,900 tested, under 10 active | AID 977628;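 active = compound lowering the normal-ribosome reporter at least twice as much as the humanized-ribosome reporter, growth loss under a set limit; inconclusive = no clear call, values can overlap the other calls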;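 also: wild-type GFP and h24 humanized RFP strains co-cultured 1 to 1 per well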
Of the large screens only hits and unclear results are named; the others gave an inactive call (follow-up assays come after a bar, where shown). Most compounds without a hit are left out; they make up all but 3.5% or so of the library.

O=C1CCCc2ccccc2N1Cc1ccccc1	Ecoli rRNA inh -28 (no result: PglD inh, PGC1a acetyl inh) | AID977621 inactive | AID977628 inactive
O=C(Nc1ccccc1F)N1CCCCN2[C@@H](CO)[C@H](c3ccc(C#Cc4cccnc4)cc3)[C@@H]2C1	Ecoli rRNA inh -19 (no result: FN deposition inh, HIV Env fusion) | AID977621 inactive | AID977628 inconclusive
CO[C@H]1CN(C)C(=O)c2cc(NS(=O)(=O)c3ccc(C)cc3)ccc2OC[C@H](C)N(Cc2nccs2)C[C@H]1C	none
COc1cc2ccccc2cc1C(=O)NCC(c1cccs1)N(C)C (centres undefined)	Ecoli rRNA inh -24 (no result: PglD inh, FN deposition inh, PGC1a acetyl inh) | AID977621 inconclusive | AID977628 inactive
COc1ccc(COCC(CC(C)C)N2CCN(C(=O)c3cccc(C(F)(F)F)c3)CCC2=O)cc1 (centres undefined)	none
C[C@H](CO)N1C[C@H](C)[C@@H](CN(C)C(=O)NC2CCCC2)Oc2ncc(C#CCN(C)C)cc2C1=O	none
C[C@H](CO)N1C[C@H](C)[C@H](CN(C)S(=O)(=O)c2ccc(F)cc2)OCCCC[C@H](C)Oc2ccc(NC(=O)c3ccncc3)cc2C1=O	none
C=CCn1c(O)c(N=NC(=S)Nc2cccc(OC)c2)c2ccccc21	none (no result: FN deposition inh, DENV2 CPE rescue, Ecoli rRNA inh, PGC1a acetyl inh, HIV Env fusion)
O=c1c2cc(Br)ccc2[nH]c(=S)n1Cc1ccccc1	Ecoli rRNA inh -36 | AID977621 inactive
C[C@H]1CN([C@@H](C)CO)C(=O)c2cccc(NC(=O)NC3CCCCC3)c2O[C@@H]1CN(C)C(=O)Nc1ccccc1	none (no result: FN deposition inh, HIV Env fusion)
CN(C)CCCN(C(=O)c1ccc([N+](=O)[O-])s1)c1nc2cc3c(cc2s1)OCCO3	none (no result: PGC1a acetyl inh)
O=C(COC(=O)[C@@H]1CCCN1S(=O)(=O)c1ccccc1F)c1ccccc1	Ecoli rRNA inh -16 (no result: PGC1a acetyl inh) | AID977621 inactive | AID977628 inconclusive
CCCN1C[C@@H](C)[C@@H](OC)CN(C)C(=O)c2ccc(NC(=O)Nc3c(C)noc3C)cc2OC[C@H]1C	none
COC(=O)CCC(=O)OC1(C)C(=O)C=C2C=C(C3CC3)N(CCCCO)C=C2C1=O (centres undefined)	none (no result: PGC1a acetyl inh)
Cc1ccc(C(=O)NCc2ccccc2)c(F)c1F	Ecoli rRNA inh -18 (no result: PglD inh, PGC1a acetyl inh) | AID977621 inactive | AID977628 inactive
CCn1cc(Cl)c(C(=O)Nc2cccc(C(F)(F)F)c2)n1	Ecoli rRNA inh -23 (no result: PglD inh) | AID977621 inactive
CCC(C(=O)Nc1ccsc1C(=O)OC)c1ccccc1 (centres undefined)	Ecoli rRNA inh -29 (no result: PglD inh) | AID977621 inactive | AID977628 inactive
Cc1ccc(-n2c(SCC(N)=O)nnc2-c2cnccn2)cc1	Ecoli rRNA inh -25 | AID977621 inactive | AID977628 inconclusive
CCCCCCC(=O)N1CCCC(c2nc(-c3cccc(OC)c3)no2)C1 (centres undefined)	Ecoli rRNA inh -31 | AID977621 inactive | AID977628 inconclusive
N#C[C@@H]1[C@H](c2ccc(C3=CCCC3)cc2)[C@H](CO)N1C(=O)C1CCCC1	none
Cc1cccc(C)c1NC(=O)C(C1CC1)n1c(-c2ccc(=O)[nH]c2)nc2ccccc21 (centres undefined)	none (no result: PglD inh, PGC1a acetyl inh)
